RAD52 anneal inh: inhibitors of human RAD52 DNA annealing; AID 651710; 360,000 tested, 0.46% active; recombinant RAD52 DNA annealing, FRET fluorescence; inhibition, % at 18.7 µM;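 active = every replicate showing at least 50% inhibition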
GSIS activator: GLuc luminescence reporter in INS-1E cells, primary screen for activators of glucose-dependent secretion of insulin | AID 743287 | 370,000 tested, 0.61% active | activation, % at 16.6 µM | INS-1E GLuc reporter insulin secretion, 2-3 h;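 active = lowest replicate activation of at least 40%, so every replicate reaches that level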;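 also: 0% = median of neutral control wells and 100% = median of IBMX positive control wells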
S100A4 inh HTS: S100A4-myosin IIA interaction inhibition. inhibition, % at 10.7 µM. S100A4/TAMRA-MyoIIA peptide fluorescence polarization. AID 652163. 360,000 tested, 0.14% active;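 active = mean inhibition of at least 70% across replicates, with every replicate also reaching that level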
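System – human S100A4 monomer protein, biochemical binding assay · Buffer or medium – Calcium-containing HEPES buffer, pH 7.2 · Timing – 5 min between mix addition and reading · Also added – TAMRA-labelled myosin IIA heavy-chain peptide probe, 5 nM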
RAD54 branch: inhibitors of human RAD54 branch migration; RAD54 Holliday junction branch migration, FAM/BHQ fluorescence; inhibition, % at 10.4 µM; 360,000 tested, 0.14% active; AID 602329;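 active = mean normalized replicate activity at least 40 and at least half of replicates scoring 40 or more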;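 also: 0% = median of neutral control wells and 100% = median of positive control wells; inhibitors cause a drop in the FAM fluorescence signal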
Target sequence (Q92698 whole entry, looked up): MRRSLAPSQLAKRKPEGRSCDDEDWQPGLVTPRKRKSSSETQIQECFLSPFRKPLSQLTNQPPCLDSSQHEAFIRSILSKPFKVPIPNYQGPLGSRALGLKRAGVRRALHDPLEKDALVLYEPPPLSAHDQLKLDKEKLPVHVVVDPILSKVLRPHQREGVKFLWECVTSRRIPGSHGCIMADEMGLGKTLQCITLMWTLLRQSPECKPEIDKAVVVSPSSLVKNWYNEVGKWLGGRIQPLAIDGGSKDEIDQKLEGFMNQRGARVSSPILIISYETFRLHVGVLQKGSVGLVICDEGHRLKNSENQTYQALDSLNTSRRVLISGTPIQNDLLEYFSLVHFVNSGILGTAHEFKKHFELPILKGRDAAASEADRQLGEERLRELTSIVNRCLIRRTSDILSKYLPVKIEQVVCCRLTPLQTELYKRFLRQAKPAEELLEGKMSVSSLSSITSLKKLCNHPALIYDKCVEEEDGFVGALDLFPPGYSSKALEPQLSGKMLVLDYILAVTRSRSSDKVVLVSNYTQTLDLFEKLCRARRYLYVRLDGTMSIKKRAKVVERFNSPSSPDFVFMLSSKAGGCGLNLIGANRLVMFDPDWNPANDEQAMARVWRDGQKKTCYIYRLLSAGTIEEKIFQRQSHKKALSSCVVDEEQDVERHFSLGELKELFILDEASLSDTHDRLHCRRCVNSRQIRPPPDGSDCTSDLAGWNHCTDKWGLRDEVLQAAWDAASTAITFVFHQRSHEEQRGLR
AF4-AF9 inh: blocks AF4 peptide binding to human AF9 | P42568 | AlphaScreen, biotin-AF4 peptide binding to FLAG-AF9 | inhibition, % at 10 µM | 350,000 tested, 0.47% active;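 active = every replicate reaching a set inhibition limit, whatever the replicate mean, cut at about 25% in these data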;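 also: 0% = plate neutral control median and 100% = total signal loss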
* hit, by the source's call; ? = inconclusive; · = no result shown; ! = not active in a repeat. In the library only some 1.3% were active in any assay of this set; here they are far more common.

SMILES	RAD52 anneal inh	GSIS activator	S100A4 inh HTS	RAD54 branch	AF4-AF9 inh
OC[C@H]1[C@H](c2ccccc2)C2(CN(Cc3ccccc3F)C2)N1Cc1ccccc1F	-39.6	-15.7	-4.7	·	6.6
O=C(Nc1ccc2c(c1)OCO2)N1C[C@@H]2N[C@H](C1)C2c1ccc(C=Cc2ccccc2)cc1 (some centres undefined)	79.2*	89.0*!	14.7	·	56.3*!
CCOc1cc(C2C3=C(CCCC3=O)OC3=C2C(=O)CCC3)cc([N+](=O)[O-])c1O	11.8	58.4*	-4.4	·	-4.2
COc1ccc(S(=O)(=O)Nc2ccc3c(c2)C(=O)N([C@@H](C)CO)C[C@@H](C)[C@H](CN(C)S(=O)(=O)c2ccc(OC)cc2)OCCCC[C@@H](C)O3)cc1	·	-47.0	·	0.5	·
CCC(Sc1nc(C)cc(C)n1)C(=O)Nc1nccs1 (centres undefined)	-10.8	55.0*	-1.4	-11.1	-4.4
CCC(=O)N1[C@H](CNC(=O)CN(C)C)[C@@H](c2ccc(C3=CCCC3)cc2)[C@@H]1CO	5.3	14.7	7.4	2.4	4.4
CC(=O)N1CCN(C(=S)NCc2ccccc2)CC1	·	57.8*	·	·	·
Cc1ccc(Nc2nc(N)c3ccccc3n2)cc1Cl	-11.5	-0.4	0.7	8.9	7.7
Cc1noc(C)c1NC(=O)N(C)C[C@H]1Oc2ccc(NC(=O)CCN3CCOCC3)cc2CC(=O)N([C@@H](C)CO)C[C@@H]1C	-1.0	5.7	0.4	0.1	-10.6
O=C(Nc1ccc(C(F)(F)F)cc1)N[C@H]1C=C[C@@H](CC(=O)N2CCCCC2)O[C@@H]1CO	9.9	-0.6	127.9*	-11.4	1.7
CN1CCN(c2ccc(CNC(=O)C3(C)Cc4c(-c5ccccc5)ccnc4O3)cc2)CC1 (centres undefined)	-5.5	44.6*	5.2	14.6	10.0
O=C(C[C@H]1CC[C@@H]2[C@H](COC[C@@H](O)CN2S(=O)(=O)c2ccccc2)O1)NCc1ccc(-c2ccccc2)cc1	75.4*	2.5	-18.3	14.8	16.0
C[C@H]1CN([C@@H](C)CO)C(=O)c2cc(NC(=O)NC3CCCCC3)ccc2O[C@@H]1CN(C)Cc1ccc(C(=O)O)cc1	5.6	-0.4	95.6*	4.2	-2.9
Cc1cccc(Nc2c3c(nc4ccccc24)CCC3)c1	-3.5	-14.3	1.3	10.6	·
CCOC(=O)N1CCC(N2C(=O)c3ccccc3C2Nc2cc(OC)c(OC)c(OC)c2)CC1 (centres undefined)	-8.2	-8.1	5.3	-8.4	17.0
CC=Cc1ccc2n(c1=O)C[C@@H]1[C@@H](CO)[C@H](C(=O)N[C@H](C)c3ccccc3)N(C)[C@H]21 (mixture of isomers)	-13.2	18.9	1.5	-12.6	-0.1
Nc1cccc2nc3ccccc3cc12	·	·	-12.1	105.7*	-0.1
CN1c2ccc(-c3ccccc3)cc2[C@H]2[C@H](CCN2C(=O)c2cccc(F)c2)[C@@H]1CO	8.1	-42.5	2.1	17.5	6.5
O=C(Nc1ccc(F)cc1F)C1CCN(c2ncnc3c2sc2cccc(F)c23)CC1	-2.6	·	-1.6	-19.3	-8.9
Cc1noc(C)c1NC(=O)Nc1ccc2c(c1)C(=O)N([C@H](C)CO)C[C@H](C)[C@H](CN(C)Cc1ccncc1)O2	7.9	-25.0	-13.2	-18.9	-1.1
Cc1ccc(S(=O)(=O)Nc2ccc3c(c2)C(=O)N([C@@H](C)CO)C[C@H](C)[C@@H](CN(C)C(=O)NC2CCCCC2)OCCCC[C@H](C)O3)cc1	14.3	-15.7	1.9	-8.9	0.6
COc1ccc(CN2CC3(C2)CN(C(=O)Nc2ccc(F)cc2)[C@@H](CO)c2[nH]c4cc(OC)ccc4c23)cc1	·	-26.3	·	·	43.9*
C/C=C/c1ccc([C@H]2[C@@H](CO)N(C(=O)CC)[C@H]2CNC(=O)CC)cc1	-19.2	3.4	-6.7	1.2	-0.6
O=C1c2ccccc2C(Nc2ccccc2F)N1c1cccnc1 (centres undefined)	0.1	19.6	-1.1	-1.6	-2.1
COc1ccc(C(CCN2CCCC(C)C2)c2c(OC)cc(OC)c3c(C)cc(=O)oc23)cc1 (centres undefined)	·	4.2	·	13.0	·
SMILES	RAD52 anneal inh	GSIS activator	S100A4 inh HTS	RAD54 branch	AF4-AF9 inh
CCN(CC)S(=O)(=O)c1ccc(N2CCCCC2)c(NC(=O)/C(C#N)=C/c2ccc(OC)cc2)c1	·	-25.0	·	-2.6	·
CO[C@H]1CN(C)C(=O)c2cc(C#N)ccc2OCC[C@@H]2CC[C@@H](OC)[C@@H](CN(C)C(=O)[C@H]1C)O2	-11.5	-13.0	10.4	3.7	2.4
CCN(CC)CCN(Cc1cc2cc3c(cc2[nH]c1=O)OCO3)C(=S)NCCCN(C)C	34.9	10.5	-6.9	27.0	5.8
O=C(C[C@H]1C[C@@H]2c3cc(NC(=O)CC4CC4)ccc3O[C@@H]2[C@H](CO)O1)NCCc1ccccc1	2.4	2.0	-18.6	12.2	-0.3
O=C(C[C@H]1C=C[C@H](NC(=O)c2ccc3c(c2)OCO3)[C@@H](CO)O1)NCc1ccc(F)cc1	-6.4	-20.3	-8.9	-0.7	-2.3
COc1ccc(CC(=O)OCC(=O)N2CCCc3ccccc32)cc1OC	-3.9	110.8*	-1.2	·	-1.8
CC1(C)CC(=O)C(C=NC2CC(C)(C)NC(C)(C)C2)=C(O)C1	·	44.1*	·	2.1	·
Cc1ccc2nc(NC(=O)CSc3nc(=O)n(CCN(C)C)c4c3CCCC4)sc2c1	2.2	375.8*	-16.4	-1.1	4.7
COc1cccc(C(=O)NC2CCCN(C3Cc4ccccc4C3)C2)c1OC (centres undefined)	-5.5	15.4	-1.4	-1.2	26.1*
C[C@H](CO)N1C[C@H](C)[C@H](CN(C)S(C)(=O)=O)OCCCC[C@H](C)Oc2ccc(NC(=O)Nc3ccccc3)cc2C1=O	3.0	-8.5	3.9	-1.4	0.6
O=[N+]([O-])c1cccnc1S(=O)(=O)c1ccccc1	-3.0	129.5*	-1.5	4.2	0.9
CCCNC(=O)N1[C@H](CNC(=O)c2ccccc2)[C@H](c2ccccc2)[C@@H]1CO	-70.7	1.4	21.8	-0.5	1.7
C[C@@H]1CN([C@H](C)CO)C(=O)c2cc(NC(=O)C3CC3)ccc2O[C@@H]1CN(C)C(=O)Nc1ccc2c(c1)OCO2	6.6	19.8	102.9*	-0.6	-4.9
COc1ccc(-c2oc3ccccc3c(=O)c2OCC(=O)O)cc1	-13.2	4.6	2.0	·	-3.3
O=C(Cc1ccsc1)NNC(=O)c1ccccc1Cl	-13.7	41.7*	0.4	·	-1.5
Cc1cccc(C(C)C)c1NC(=O)COC(=O)c1cccc(S(=O)(=O)N2CCc3ccccc3C2)c1	·	121.3*	·	·	·
CCC(=O)N(C)C[C@H]1Oc2ncc(-c3ccc(F)cc3)cc2C(=O)N([C@H](C)CO)C[C@H]1C	1.3	11.8	-3.6	7.4	-1.9
Cc1noc(C)c1NC(=O)N(C)C[C@H]1Oc2cc(C#CCN(C)C)ccc2S(=O)(=O)N([C@@H](C)CO)C[C@H]1C	-2.4	8.3	-20.4	2.5	-0.1
COc1ccc(CN(C)C[C@@H]2OCCCC[C@@H](C)Oc3ccc(NS(=O)(=O)c4ccc(Cl)cc4)cc3C(=O)N([C@H](C)CO)C[C@H]2C)cc1	33.0	-22.6	4.3	0.1	9.2
C[C@@H]1CN([C@H](C)CO)C(=O)Cc2cc(NC(=O)Nc3ccccc3)ccc2O[C@H]1CN(C)S(=O)(=O)c1cccs1	-1.1	12.5	-12.6	1.6	-0.8
C[C@@H]1CCCCO[C@@H](CN(C)C)[C@H](C)CN([C@@H](C)CO)C(=O)c2cc(NC(=O)Nc3ccc(C(F)(F)F)cc3)ccc2O1	52.7*	-1.0	2.5	6.1	0.9
C[C@@H]1CCCCO[C@H](CN(C)S(=O)(=O)c2ccc(Cl)cc2)[C@@H](C)CN([C@@H](C)CO)C(=O)c2cc(NS(=O)(=O)c3ccc(F)cc3)ccc2O1	-14.8	-2.8	120.2*	6.7	?

High-throughput results: PubChem BioAssay, Broad Institute
